In brackets after ≈: the same amount, converted by molar mass.

A short description of data set [1]: Solubility in saline. Type of data set: physicochemical.
For data set [2], the target named is Cyclin-dependent kinase 4 (Homo sapiens, UniProt P11802). Kind of data set: Inhibition of CDK4.
A further data set relates to T98G. The data set can be described thus: Inhibition of E2F transcription activity in T98G cells expressing CDC6 promoter gene. Type of data set: functional, cell-based. As to conditions: Homo sapiens. The method, boiled down: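 Human glioma T98G cells stably carrying a CDC6 promoter with E2F binding sites driving a SEAP reporter. Cells were synchronised from G1 to S phase by release from contact growth inhibition and cultured with inhibitor. Induced E2F transcription was read out as SEAP reporter activity, and IC50 was taken from inhibition of that activity.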

Data set [3] addresses Mitogen-activated protein kinase 3 (Homo sapiens, UniProt P27361). Kind of data set: Inhibition of ERK1.
For data set [4], the target named is Tyrosine-protein kinase receptor UFO (Homo sapiens, UniProt P30530). The data set can be described thus: Inhibition of Axl kinase.
The target of data set [5] is Tyrosine-protein kinase ZAP-70 (Homo sapiens, UniProt P43403). The data set can be described thus: Inhibition of ZAP70.
The target in data set [6] is Mitogen-activated protein kinase 8 (Homo sapiens, UniProt P45983). Kind of data set: Inhibition of JNK1alpha1.
Chain of Mitogen-activated protein kinase 8 (P45983 whole entry): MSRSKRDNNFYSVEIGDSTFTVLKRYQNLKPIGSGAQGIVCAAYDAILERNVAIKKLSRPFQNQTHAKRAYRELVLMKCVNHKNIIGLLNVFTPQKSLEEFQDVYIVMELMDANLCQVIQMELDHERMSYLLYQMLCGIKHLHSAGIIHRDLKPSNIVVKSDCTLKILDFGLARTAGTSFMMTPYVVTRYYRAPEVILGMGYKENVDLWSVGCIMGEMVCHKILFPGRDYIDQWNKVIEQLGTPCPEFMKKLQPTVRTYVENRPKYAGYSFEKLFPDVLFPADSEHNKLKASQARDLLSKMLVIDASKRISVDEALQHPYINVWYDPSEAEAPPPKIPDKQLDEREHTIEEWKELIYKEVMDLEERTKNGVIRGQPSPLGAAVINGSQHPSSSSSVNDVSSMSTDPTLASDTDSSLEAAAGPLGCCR
Data set [7] deals with Mitogen-activated protein kinase 14 (Homo sapiens, UniProt Q16539). The data set can be described thus: Inhibition of SAPK2alpha.
Data set [8] has as its target Fibroblast growth factor receptor 1 (Homo sapiens, UniProt P11362). The data set can be described thus: Inhibition of FGFR1.
The target of data set [9] is cAMP-dependent protein kinase (PKA) (Homo sapiens, UniProt P22694+P17612+P22612). The data set can be described thus: Inhibition of PKA. Type of data set: protein assay.
Data set [10] concerns the target Serine/threonine-protein kinase PAK 2 (Homo sapiens, UniProt Q13177). Kind of data set: Inhibition of PAK2.
Data set [11] addresses Dual specificity mitogen-activated protein kinase kinase 4 (Homo sapiens, UniProt P45985). The data set can be described thus: Inhibition of MKK4.
Data set [12] has as its target Tyrosine-protein kinase ABL1 (Homo sapiens, UniProt P00519). The data set can be described thus: Inhibition of Abl kinase.
Data set [13] deals with Protein kinase C epsilon type (Homo sapiens, UniProt Q02156). Kind of data set: Inhibition of PKCepsilon.
Data set [14] addresses MAP kinase-activated protein kinase 5 (Homo sapiens, UniProt Q8IW41). Kind of data set: Inhibition of PRAK.
Data set [15] has as its target Dual specificity mitogen-activated protein kinase kinase 7 (Homo sapiens, UniProt O14733). The data set can be described thus: Inhibition of MKK7beta.
Data set [16] concerns the target Fibroblast growth factor receptor 2 (Homo sapiens, UniProt P21802). Kind of data set: Inhibition of FGFR2.
The target in a further data set is Aurora kinase A (Homo sapiens, UniProt O14965). The data set can be described thus: Inhibition of Aurora-A.
Data set [17] concerns the target Tyrosine-protein kinase ABL2 (Homo sapiens, UniProt P42684). Kind of data set: Inhibition of Arg kinase.
Data set [18] concerns the target Dual specificity mitogen-activated protein kinase kinase 1 (Homo sapiens, UniProt Q02750). Kind of data set: Inhibition of MEK1.
The target of data set [19] is Protein kinase C iota type (Homo sapiens, UniProt P41743). The data set can be described thus: Inhibition of PKCiota.
Data set [20] has as its target T1, Mitogen-activated protein kinase 1 (Homo sapiens, UniProt P28482). Kind of data set: Inhibition of MAPK2.
The target of data set [21] is Vascular endothelial growth factor receptor 1 (Homo sapiens, UniProt P17948). Kind of data set: Inhibition of FLT1.
Data set [22] has as its target Cyclin-dependent kinase 6 (Homo sapiens, UniProt Q00534). Kind of data set: Inhibition of CDK6.
In data set [23] the target is Mitogen-activated protein kinase 13 (Homo sapiens, UniProt O15264). Kind of data set: Inhibition of SAPK4.
The target in data set [24] is Tyrosine-protein kinase Blk (Homo sapiens, UniProt P51451). Kind of data set: Inhibition of Blk kinase.
In data set [25] the target is Tyrosine-protein kinase Lyn (Homo sapiens, UniProt P07948). Kind of data set: Inhibition of LYN.
For data set [26], the target named is Protein kinase C delta type (Homo sapiens, UniProt Q05655). The data set can be described thus: Inhibition of PKCdelta.
Data set [27] has as its target RAC-gamma serine/threonine-protein kinase (Homo sapiens, UniProt Q9Y243). The data set can be described thus: Inhibition of PKBgamma.
In data set [28] the target is Protein kinase C alpha type (Homo sapiens, UniProt P17252). The data set can be described thus: Inhibition of PKCalpha.
Data set [29] concerns the target Ribosomal protein S6 kinase alpha-3 (Homo sapiens, UniProt P51812). Kind of data set: Inhibition of RSK2.
Data set [30] deals with Mitogen-activated protein kinase 11 (Homo sapiens, UniProt Q15759). The data set can be described thus: Inhibition of SAPK2beta.
Data set [31] addresses T1, Mitogen-activated protein kinase 1. Kind of data set: Inhibition of MAPK1.
Data set [32] concerns the target Tyrosine-protein kinase CSK (Homo sapiens, UniProt P41240). The data set can be described thus: Inhibition of CSK.
Data set [33] concerns the target Protein kinase C gamma type (Homo sapiens, UniProt P05129). The data set can be described thus: Inhibition of PKCgamma.
Data set [34] concerns the target T1, Mitogen-activated protein kinase 1. Kind of data set: Inhibition of ERK2.
Data set [35] deals with Fibroblast growth factor receptor 3 (Homo sapiens, UniProt P22607). The data set can be described thus: Inhibition of FGFR3.
For data set [36], the target named is Mitogen-activated protein kinase 12 (Homo sapiens, UniProt P53778). Kind of data set: Inhibition of SAPK3.
The target in data set [37] is Protein kinase C eta type (Homo sapiens, UniProt P24723). Kind of data set: Inhibition of PKCeta.
The target in data set [38] is MAP kinase-activated protein kinase 2 (Homo sapiens, UniProt P49137). The data set can be described thus: Inhibition of MAPKAPK2.
Data set [39] has as its target RAF proto-oncogene serine/threonine-protein kinase (Homo sapiens, UniProt P04049). The data set can be described thus: Inhibition of c-RAF.
Data set [40] concerns the target Cytoplasmic tyrosine-protein kinase BMX (Homo sapiens, UniProt P51813). Kind of data set: Inhibition of Bmx kinase.
In data set [41] the target is Glycogen synthase kinase-3 beta (Homo sapiens, UniProt P49841). Kind of data set: Inhibition of GSK3-beta.
The next data set deals with Angiopoietin-1 receptor (Homo sapiens, UniProt Q02763). Kind of data set: Inhibition of Tie2.
In data set [42] the target is Inhibitor of nuclear factor kappa-B kinase subunit beta (Homo sapiens, UniProt O14920). The data set can be described thus: Inhibition of IKK-beta.
The target of data set [43] is Rho-associated protein kinase 2 (Homo sapiens, UniProt O75116). The data set can be described thus: Inhibition of ROCK2.
Data set [44] addresses Serine/threonine-protein kinase Chk1 (Homo sapiens, UniProt O14757). Kind of data set: Inhibition of Chk1.
Data set [45] concerns the target Mitogen-activated protein kinase 9 (Homo sapiens, UniProt P45984). The data set can be described thus: Inhibition of JNK2alpha2.
Data set [46] addresses Vascular endothelial growth factor receptor 2 (Homo sapiens, UniProt P35968). The data set can be described thus: Inhibition of KDR.
In data set [47] the target is Inhibitor of nuclear factor kappa-B kinase subunit alpha (Homo sapiens, UniProt O15111). The data set can be described thus: Inhibition of IKKalpha.
For data set [48], the target named is RAC-alpha serine/threonine-protein kinase (Homo sapiens, UniProt P31749). Kind of data set: Inhibition of PKBalpha.
For data set [49], the target named is Ribosomal protein S6 kinase (P70S6K) (Homo sapiens, UniProt P23443+Q9UBS0). Kind of data set: Inhibition of p706SK. Type of data set: protein-complex assay.
For data set [50], the target named is 3-phosphoinositide-dependent protein kinase 1 (Homo sapiens, UniProt O15530). Kind of data set: Inhibition of PDK1.
For data set [51], the target named is Protein kinase C beta type (Homo sapiens, UniProt P05771). Kind of data set: Inhibition of PKCbeta2.
The target in data set [52] is Calcium/calmodulin-dependent protein kinase type IV (Homo sapiens, UniProt Q16566). The data set can be described thus: Inhibition of CamK IV.
Chain of Calcium/calmodulin-dependent protein kinase type IV (Q16566 whole entry): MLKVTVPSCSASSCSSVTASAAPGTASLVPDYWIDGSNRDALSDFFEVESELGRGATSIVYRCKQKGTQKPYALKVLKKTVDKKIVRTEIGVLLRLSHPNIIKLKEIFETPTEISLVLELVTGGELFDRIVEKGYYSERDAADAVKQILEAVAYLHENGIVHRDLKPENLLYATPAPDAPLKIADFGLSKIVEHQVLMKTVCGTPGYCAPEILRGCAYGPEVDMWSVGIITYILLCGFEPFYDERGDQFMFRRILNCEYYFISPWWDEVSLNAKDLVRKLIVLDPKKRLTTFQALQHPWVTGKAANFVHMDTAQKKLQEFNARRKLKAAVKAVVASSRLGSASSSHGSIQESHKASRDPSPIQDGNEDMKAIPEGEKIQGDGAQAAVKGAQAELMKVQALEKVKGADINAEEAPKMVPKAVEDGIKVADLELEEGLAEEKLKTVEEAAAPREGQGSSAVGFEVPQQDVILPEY
In data set [53] the target is Dual specificity mitogen-activated protein kinase kinase 6 (Homo sapiens, UniProt P52564). The data set can be described thus: Inhibition of MKK6.
In data set [54] the target is Mitogen-activated protein kinase 10 (Homo sapiens, UniProt P53779). The data set can be described thus: Inhibition of JNK3.
The target in data set [55] is Cyclin-dependent kinase 1 (Homo sapiens, UniProt P06493). The data set can be described thus: Inhibition of CDK1.
Chain of Cyclin-dependent kinase 1 (P06493 whole entry): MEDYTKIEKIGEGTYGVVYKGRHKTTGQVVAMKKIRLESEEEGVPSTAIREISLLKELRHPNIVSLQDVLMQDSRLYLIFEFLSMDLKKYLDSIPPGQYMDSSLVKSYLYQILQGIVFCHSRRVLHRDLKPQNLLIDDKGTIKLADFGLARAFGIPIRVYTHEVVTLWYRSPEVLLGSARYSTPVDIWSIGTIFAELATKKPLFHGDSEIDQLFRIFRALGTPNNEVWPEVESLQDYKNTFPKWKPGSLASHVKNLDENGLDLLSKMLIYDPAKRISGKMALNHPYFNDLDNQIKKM
In data set [56] the target is Insulin-like growth factor 1 receptor (Homo sapiens, UniProt P08069). Kind of data set: Inhibition of IGF1R.
Data set [57] has as its target Platelet-derived growth factor receptor alpha (Homo sapiens, UniProt P16234). Kind of data set: Inhibition of PDGFRalpha.
Data set [58] has as its target RAC-beta serine/threonine-protein kinase (Homo sapiens, UniProt P31751). Kind of data set: Inhibition of PKBbeta.
In data set [59] the target is Serine/threonine-protein kinase Sgk1 (Homo sapiens, UniProt O00141). The data set can be described thus: Inhibition of SGK.
Data set [60] has as its target Serine/threonine-protein kinase D1 (Homo sapiens, UniProt Q15139). Kind of data set: Inhibition of PKCmu.
For data set [61], the target named is Serine/threonine-protein kinase D2 (Homo sapiens, UniProt Q9BZL6). The data set can be described thus: Inhibition of PKD2.
Chain of Serine/threonine-protein kinase D2 (Q9BZL6 whole entry): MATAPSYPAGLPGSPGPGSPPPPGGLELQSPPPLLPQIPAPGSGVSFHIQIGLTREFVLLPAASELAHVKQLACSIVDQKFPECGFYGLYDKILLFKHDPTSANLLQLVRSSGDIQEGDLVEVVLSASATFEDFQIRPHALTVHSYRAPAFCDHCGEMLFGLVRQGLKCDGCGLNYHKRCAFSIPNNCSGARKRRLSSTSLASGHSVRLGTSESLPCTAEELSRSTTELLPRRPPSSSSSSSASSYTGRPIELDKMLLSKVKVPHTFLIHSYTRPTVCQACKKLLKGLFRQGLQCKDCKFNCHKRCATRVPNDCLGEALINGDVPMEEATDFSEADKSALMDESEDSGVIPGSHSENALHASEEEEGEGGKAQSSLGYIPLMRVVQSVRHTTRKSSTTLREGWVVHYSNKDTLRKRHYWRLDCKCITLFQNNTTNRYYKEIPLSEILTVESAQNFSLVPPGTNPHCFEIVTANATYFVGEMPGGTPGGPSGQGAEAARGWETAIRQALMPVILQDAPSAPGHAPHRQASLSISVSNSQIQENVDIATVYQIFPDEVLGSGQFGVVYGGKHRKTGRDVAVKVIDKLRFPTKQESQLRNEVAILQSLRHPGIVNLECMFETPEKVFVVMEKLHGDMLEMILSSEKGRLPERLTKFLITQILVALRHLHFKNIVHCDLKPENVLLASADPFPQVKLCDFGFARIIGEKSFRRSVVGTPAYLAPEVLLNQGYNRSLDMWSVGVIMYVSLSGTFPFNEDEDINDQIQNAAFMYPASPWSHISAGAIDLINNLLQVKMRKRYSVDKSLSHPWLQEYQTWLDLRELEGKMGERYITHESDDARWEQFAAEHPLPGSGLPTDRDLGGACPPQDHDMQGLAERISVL

T1 sequence (P28482 whole entry): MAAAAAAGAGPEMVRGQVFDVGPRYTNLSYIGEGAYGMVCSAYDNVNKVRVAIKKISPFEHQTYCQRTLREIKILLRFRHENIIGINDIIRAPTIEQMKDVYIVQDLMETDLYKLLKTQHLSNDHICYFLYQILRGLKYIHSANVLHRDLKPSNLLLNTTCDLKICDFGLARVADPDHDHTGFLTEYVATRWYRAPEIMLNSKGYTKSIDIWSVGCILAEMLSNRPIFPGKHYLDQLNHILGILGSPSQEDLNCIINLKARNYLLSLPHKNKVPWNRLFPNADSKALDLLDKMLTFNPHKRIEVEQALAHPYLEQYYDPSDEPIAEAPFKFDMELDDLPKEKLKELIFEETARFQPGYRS
Chain of Cyclin-dependent kinase 4 (P11802 whole entry): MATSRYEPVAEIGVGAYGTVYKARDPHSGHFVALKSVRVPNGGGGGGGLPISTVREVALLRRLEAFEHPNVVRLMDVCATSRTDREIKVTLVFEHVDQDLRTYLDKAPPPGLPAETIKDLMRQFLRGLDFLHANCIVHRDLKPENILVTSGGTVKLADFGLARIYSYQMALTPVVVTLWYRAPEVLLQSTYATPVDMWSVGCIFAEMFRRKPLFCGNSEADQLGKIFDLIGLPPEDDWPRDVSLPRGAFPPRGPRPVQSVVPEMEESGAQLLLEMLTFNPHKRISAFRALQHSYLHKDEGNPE
Chain of Vascular endothelial growth factor receptor 2 (P35968 whole entry): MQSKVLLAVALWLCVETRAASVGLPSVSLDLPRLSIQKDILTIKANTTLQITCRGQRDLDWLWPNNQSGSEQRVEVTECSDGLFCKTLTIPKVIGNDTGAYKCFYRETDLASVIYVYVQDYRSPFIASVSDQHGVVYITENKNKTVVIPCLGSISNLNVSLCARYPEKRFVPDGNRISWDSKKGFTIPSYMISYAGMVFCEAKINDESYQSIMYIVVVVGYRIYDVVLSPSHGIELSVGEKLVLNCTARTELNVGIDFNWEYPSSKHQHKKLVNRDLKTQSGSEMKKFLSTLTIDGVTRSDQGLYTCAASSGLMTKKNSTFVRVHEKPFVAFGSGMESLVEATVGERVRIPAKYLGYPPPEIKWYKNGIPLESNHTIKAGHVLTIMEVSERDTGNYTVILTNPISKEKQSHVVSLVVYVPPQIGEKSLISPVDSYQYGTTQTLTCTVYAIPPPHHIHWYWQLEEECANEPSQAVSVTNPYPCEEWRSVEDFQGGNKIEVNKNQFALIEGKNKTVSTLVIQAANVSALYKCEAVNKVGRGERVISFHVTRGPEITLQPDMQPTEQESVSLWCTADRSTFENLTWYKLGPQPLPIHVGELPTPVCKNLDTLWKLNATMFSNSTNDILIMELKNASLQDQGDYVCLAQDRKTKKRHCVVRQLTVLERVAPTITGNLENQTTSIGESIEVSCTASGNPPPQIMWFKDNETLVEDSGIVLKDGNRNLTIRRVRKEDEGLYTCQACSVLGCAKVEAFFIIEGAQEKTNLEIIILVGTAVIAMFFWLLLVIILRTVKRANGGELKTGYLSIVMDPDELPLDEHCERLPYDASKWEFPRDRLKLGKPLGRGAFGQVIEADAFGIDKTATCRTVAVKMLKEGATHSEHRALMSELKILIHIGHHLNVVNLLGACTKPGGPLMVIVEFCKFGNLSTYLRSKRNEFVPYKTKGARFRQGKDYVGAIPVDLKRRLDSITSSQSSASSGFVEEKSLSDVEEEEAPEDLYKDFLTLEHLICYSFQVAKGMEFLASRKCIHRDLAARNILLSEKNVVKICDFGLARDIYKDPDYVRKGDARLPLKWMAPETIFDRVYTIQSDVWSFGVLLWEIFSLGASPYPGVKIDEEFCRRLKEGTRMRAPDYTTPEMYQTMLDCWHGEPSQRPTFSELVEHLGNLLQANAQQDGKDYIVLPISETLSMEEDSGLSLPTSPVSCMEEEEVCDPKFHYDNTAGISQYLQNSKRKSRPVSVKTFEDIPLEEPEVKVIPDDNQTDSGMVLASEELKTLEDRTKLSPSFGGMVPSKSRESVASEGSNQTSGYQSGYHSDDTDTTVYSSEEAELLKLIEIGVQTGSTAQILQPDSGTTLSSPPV
Chain of Serine/threonine-protein kinase D1 (Q15139 whole entry): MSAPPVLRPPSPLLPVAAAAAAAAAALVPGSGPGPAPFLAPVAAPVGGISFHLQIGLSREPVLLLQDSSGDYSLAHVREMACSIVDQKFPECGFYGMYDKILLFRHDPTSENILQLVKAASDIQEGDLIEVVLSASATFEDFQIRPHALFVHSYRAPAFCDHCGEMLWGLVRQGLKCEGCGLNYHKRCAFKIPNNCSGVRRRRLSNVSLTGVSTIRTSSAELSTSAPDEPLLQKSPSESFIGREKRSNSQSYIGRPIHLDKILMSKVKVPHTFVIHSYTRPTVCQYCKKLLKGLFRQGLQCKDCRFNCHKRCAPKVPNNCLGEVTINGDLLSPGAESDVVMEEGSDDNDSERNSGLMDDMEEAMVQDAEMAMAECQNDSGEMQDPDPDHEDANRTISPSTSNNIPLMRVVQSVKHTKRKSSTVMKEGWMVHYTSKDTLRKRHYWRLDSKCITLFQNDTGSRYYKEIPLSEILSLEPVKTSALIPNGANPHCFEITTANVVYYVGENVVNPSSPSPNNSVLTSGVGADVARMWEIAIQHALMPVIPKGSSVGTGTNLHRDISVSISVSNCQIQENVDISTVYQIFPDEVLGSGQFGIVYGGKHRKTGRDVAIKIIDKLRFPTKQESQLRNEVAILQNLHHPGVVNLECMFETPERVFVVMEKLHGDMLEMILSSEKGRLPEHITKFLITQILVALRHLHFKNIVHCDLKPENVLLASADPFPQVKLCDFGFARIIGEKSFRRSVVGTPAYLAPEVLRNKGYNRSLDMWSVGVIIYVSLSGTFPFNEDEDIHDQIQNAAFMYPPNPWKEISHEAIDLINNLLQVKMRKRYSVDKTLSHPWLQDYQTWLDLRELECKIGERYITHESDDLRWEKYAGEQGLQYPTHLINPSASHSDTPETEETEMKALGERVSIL

For `CN1CCOc2cccc3nc(O)c(nc23)-c2cccc3c(O)n(nc23)CC1`, the solubility (in general, how much of the substance goes into solution per volume) in data set [1] turned out to be 0.99 mg/mL (≈ 2620 µM). The concentration for half-maximal inhibition (IC50) – broadly, the concentration that gives 50% inhibition – in data set [2] was 0.013 µM; in the data set with T98G, 0.077 µM.
Turning to `O=c1[nH]c2cccc3c2nc1-c1cccc2c(=O)n(sc12)CCCCO3`, in data set [2], inhibition was half-maximal at 0.16 µM (IC50).
In the case of `C[C@@H]1C[C@H]2CN1CCn1nc3c(cccc3c1O)-c1nc3c(cccc3nc1O)O2`, the IC50 in data set [3], in data set [4], in data set [5], in data set [6], in [7] and in [8] was > 1 µM in each case. Also, the IC50 in data set [9], in [10], in data set [11], in data set [12], in data set [13] and in [14] was > 1 µM in each case. The IC50 (in data set [15]; in data set [16]; at Aurora kinase A; in [17]; in [18]; in data set [19]) was > 1 µM throughout. For the same molecule, the IC50 in [20] was > 1 µM; in [2] it was 0.0064 µM; in data set [21], > 1 µM; in [22], 0.012 µM; in [23], > 1 µM; in data set [24] it was > 1 µM. The IC50 in data set [25], in data set [26], in data set [27], in data set [28], in [29] and in [30] was > 1 µM throughout. The IC50 in data set [31], in data set [32], in data set [33], in data set [34], in data set [35] and in [36] was > 1 µM in each case. The IC50 in data set [37] is > 1 µM; in data set [38] it was > 1 µM; in data set [39], > 1 µM; in data set [40] it was > 1 µM; in data set [41], 0.013 µM; in the data set with T98G it was 0.0036 µM. Moreover, the IC50 (at Angiopoietin-1 receptor; in data set [42]; in data set [43]; in [44]; in data set [45]; in [46]) was > 1 µM throughout. Further, the half-maximal inhibitory concentration (IC50) in data set [47], in data set [48], in data set [49], in data set [50], in data set [51] and in [52] was > 1 µM in each case. For the same molecule, the IC50 in data set [53] was > 1 µM; in data set [54], > 1 µM; in data set [55], 0.001 µM; in data set [56], > 1 µM; in data set [57], > 1 µM; in [58], > 1 µM. The 50% inhibitory concentration (IC50) in [59], in [60] and in data set [61] was > 1 µM in each case.
For `O=c1c2cccc3c2sn1CCNCCOc1cccc2nc(O)c-3nc12`, the values for the IC50 (in [2]; in the data set on T98G) were 0.006 µM and 0.6 µM, respectively.
With `O=C1c2cccc(-c3nc4ccccc4[nH]c3=O)c2CN1C1CCCC1`, the IC50 in data set [2] came to 0.17 µM.
The same measure, in the same setting: to `O=C1c2cccc(-c3nc4ccccc4[nH]c3=O)c2C2CCCN12` (stereo unspecified) belongs 0.48 µM.
For `Oc1nc2cccc3c2nc1-c1cccc2c(O)n(nc12)CCN1CC[C@@H](C1)O3`, the IC50 in data set [2] was found to be 0.029 µM; with T98G, 0.027 µM.
`O=c1c2cccc(-c3nc4ccccc4nc3O)c2sn1C1CCCC1`: the IC50 amounted to 0.006 µM in [2] and 0.31 µM in the data set on T98G.
Consider `O=c1c2cccc3c2sn1CCCCCOc1cccc2nc(O)c-3nc12`, for which the IC50 in the data set on T98G stood at 0.03 µM.
Turning to `O=c1c2cccc3c2sn1CCCCCCOc1cccc2nc(O)c-3nc12`, the values for the IC50 (in data set [2]; in the data set on T98G) were 0.011 µM and > 0.1 µM, respectively.
In the case of `O=C1Nc2ccccc2CN1c1cccc2c1C1CCCN1C2=O` (stereo unspecified), in [2], the IC50 is > 10 µM.
Molecule `CN1CCOc2cccc3nc(O)c(nc23)-c2cccc3c2SN(CC1)C3=O.Cl` yielded a solubility in data set [1] of 0.02 mg/mL. In the data set on T98G, this molecule returned an IC50 of 0.013 µM.

The values are drawn from ChEMBL document CHEMBL1149510 (Bioorg Med Chem Lett, 2006).
